Bioassay records as filed in PubChem.
MC4R barr agon – human MC4R agonism via beta-arrestin; P32245; U2OS MC4R beta-arrestin complementation, luminescence; percent of melanotan II response, DMSO zero; activation, % at 8.9 µM; 0.98% of 360,000 active; AID 540308;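 active means activation above a per-plate cutoff, the mean activation of sample wells on that plate plus 3 SD, cut at about 8% in these data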
Rev-erbA mod – Rev-erb alpha (human) modulation | P20393 | Rev-erbα–FITC-DNA binding, fluorescence polarization, 90 min | 0.79% of 370,000 active | AID 1259318 | activity, % at 10 µM;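 active means activity above about 14%, limit read from the data; passing the limit was not always enough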
NTR1 ag – NTR1 (human) agonism | P30989 | NTR1-U2OS beta-arrestin-GFP spot imaging, agonist mode | activation, % at 20 µM | 0.17% of 330,000 active | AID 493036;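 active means activation at or above 40% of the spot to cytoplasm intensity ratio, with at least 20 cells analyzed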
PG9 Ab binder – small molecules binding HIV-1 gp120 antibody PG9. TR-FRET gp120-PG9 antibody binding. inhibition, % at 6.7 µM. 0.43% of 360,000 active; in the data active means inhibition above about 8.5%
MC4R antag cAMP – blocks human MC4R cAMP signaling; MC4R-expressing cells, MTII-stimulated cAMP, LANCE TR-FRET; inhibition, % at 6.5 µM; 0.48% of 360,000 active; AID 540295;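 active means inhibition above its plate's cutoff, the mean of tested wells on that plate plus 3 SD, cut at about 29% in these data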
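Material: human MC4R-expressing U2OS cells. Probe or stimulus: Melanotan II challenge. Dosing: 6.5 µM single dose. Times: 30-min compound, 1-h challenge, 1-h detection, room temperature. Technique: TR-FRET with Eu-cAMP and labeled anti-cAMP, 671 nm. Replication: singlicate.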
MC4R barr conf – human MC4R beta-arrestin agonism confirmation; shares compounds with MC4R barr agon; U2OS MC4R beta-arrestin recruitment, luminescence; scaled DMSO 0%, Melanotan II 100%; activation, % at 8.9 µM; 31% of 2,400 active;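 active means mean activation across replicates above the hit cutoff set in the earlier primary screen, cut at about 8% in these data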
MOR-DOR barr ag – activates mu-delta opioid heterodimer, MC4R agonist counter-screen. U2OS PathHunter beta-arrestin, beta-gal luminescence; percent of deltorphin B response, DMSO zero. activation, % at 9.2 µM. shares compounds with MC4R barr agon. 5.8% of 2,400 active;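 active means mean activation across replicates exceeds the hit threshold derived in the earlier primary screen, cut at about 18% in these data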
Target sequence (P35372 whole entry, looked up): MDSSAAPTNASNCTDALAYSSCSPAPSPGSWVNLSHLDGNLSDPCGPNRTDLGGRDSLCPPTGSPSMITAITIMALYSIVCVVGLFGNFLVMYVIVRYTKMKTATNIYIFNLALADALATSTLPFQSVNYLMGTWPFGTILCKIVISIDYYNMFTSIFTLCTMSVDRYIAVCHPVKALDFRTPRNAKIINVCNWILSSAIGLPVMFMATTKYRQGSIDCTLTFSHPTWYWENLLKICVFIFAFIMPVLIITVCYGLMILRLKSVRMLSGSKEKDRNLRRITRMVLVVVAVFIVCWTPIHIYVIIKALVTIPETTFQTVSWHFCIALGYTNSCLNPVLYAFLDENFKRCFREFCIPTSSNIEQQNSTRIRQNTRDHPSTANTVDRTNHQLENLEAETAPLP
Target sequence (P41143 whole entry, looked up): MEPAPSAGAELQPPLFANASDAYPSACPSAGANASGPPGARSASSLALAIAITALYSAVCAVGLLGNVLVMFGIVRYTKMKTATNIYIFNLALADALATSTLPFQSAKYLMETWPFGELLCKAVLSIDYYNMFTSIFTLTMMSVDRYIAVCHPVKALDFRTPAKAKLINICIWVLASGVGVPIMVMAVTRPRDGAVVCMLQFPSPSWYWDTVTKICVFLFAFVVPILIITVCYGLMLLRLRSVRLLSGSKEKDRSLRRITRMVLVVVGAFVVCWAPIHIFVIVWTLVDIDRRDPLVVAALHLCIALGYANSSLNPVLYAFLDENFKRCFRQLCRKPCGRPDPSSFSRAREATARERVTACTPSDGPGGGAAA
A number is an active result; 0 = inactive; - = no result shown. This is a sample that favours compounds with a hit; in the whole collection about 2.5% have one here.

SMILES	MC4R barr agon	Rev-erbA mod	NTR1 ag	PG9 Ab binder	MC4R antag cAMP	MC4R barr conf	MOR-DOR barr ag
CCC(C)N(C(=O)c1oc(=O)c2ccccc2c1-c1ccc(C)cc1)C(C)CC (stereo not drawn)	-	0	-	-	-	-	-
CCOc1ccc2nc(NC(=S)NCc3ccccc3)sc2c1	18	0	0	0	0	0	0
CCOCc1nnc(NC(=O)c2cc(OC)c(OC)c(OC)c2)s1	0	0	0	0	0	-	-
NC(c1csc(Nc2cc(Oc3ccccc3)ncn2)n1)C1CCCCC1 (stereo not drawn)	10	0	-	0	0	28	20
CCCOc1ccc(NCC(=O)Nc2ccc(C)cc2C)cc1	0	0	0	0	0	-	-
Cc1ccc(C)c(N2CCN(C(=O)C3CCCN(c4ncnc5c4nc4n5CCCCC4)C3)CC2)c1 (stereo not drawn)	0	0	0	0	0	-	-
O=C1CCC[C@H]2C[C@H](NCCc3ccncc3)CC[C@]23CCCN13	-	0	-	-	-	-	-
CC(=O)c1ccc(-c2cnc3c(NC=O)cc(-c4ccc(C(=O)NC5CC5)cc4)cn23)cc1	11.3	0	-	0	0	0	0
Cc1cccc(OCC(=O)Nc2cccc(-c3nnc(-c4ccccc4)o3)c2)c1C	30	0	0	0	0	15	0
COc1ccc(-c2cnc3c(NC=O)cc(-c4ccoc4)cn23)cc1OC	15	0	-	0	0	9.3	0
CCN(CC)CCCNC(=O)CSc1nc2cccnc2n1C	-	0	-	-	-	-	-
Cc1[nH]c2ccccc2c1CCN(Cc1cccs1)C(=O)Nc1cccc2c1OCO2	-	0	-	-	-	-	-
COc1ccccc1-c1cccc2c3c([nH]c12)[C@@H]1C[C@H]2[C@@H](CN1CC3)[C@H](C)ON2C	-	0	-	-	-	-	-
Cc1cccc(NC(=O)COC(=O)c2ccc(S(=O)(=O)N3CCCCCC3)cc2)c1	12	0	0	0	0	0	0
CC(C)c1c(C(=O)N/N=C/c2ccc(OCc3ccccc3)cc2)nnn1-c1nonc1N	14	0	0	0	0	0	0
COc1ccc(N/C(=C\C(=O)c2ccccc2)c2ccccc2)cc1OC	-	0	-	0	-	-	-
NC(Cc1ccc(F)cc1)c1csc(Nc2ccc(C(=O)c3ccccc3)cc2)n1 (stereo not drawn)	13	0	-	0	0	19	24
CCOc1ccc2oc(C(=O)OCC(=O)NCc3ccc(OC)cc3)c(C)c2c1	30	0	0	0	0	0	0
c1ccc(Nc2nc(-c3ccccc3)nc3ccccc23)cc1	0	0	0	0	0	-	-
CCCc1c(C(=O)N/N=C/c2cccc3ccccc23)nnn1-c1nonc1N	17	0	0	0	0	0	0
CN[C@H]1C[C@H]2c3[nH]c4c(-c5ccc6c(c5)OCO6)cccc4c3CCN2C[C@H]1[C@H](C)O	-	0	-	-	-	-	-
COc1cc(OC)cc(C(=O)NC(=S)Nc2ccc(NC(=O)c3ccco3)cc2)c1	12.1	0	0	0	0	0	0
O=c1c(Cl)c(N/N=C/c2ccc(Br)cc2)cnn1-c1ccccc1	16	0	0	0	0	12	0
Cc1c(Cl)cccc1N=c1c([N+](=O)[O-])nn(-c2ccccc2)n1O	24	0	0	0	0	0	0
CCCCOc1ccc(C(C)NC(=O)CCS(=O)(=O)Cc2ccc(Cl)cc2)cc1 (stereo not drawn)	0	0	0	0	0	-	-
SMILES	MC4R barr agon	Rev-erbA mod	NTR1 ag	PG9 Ab binder	MC4R antag cAMP	MC4R barr conf	MOR-DOR barr ag
Cc1ccc(-c2[nH]ncc2/C=N/n2c(COc3ccccc3C)nc3ccccc3c2=O)cc1	18.8	0	0	0	0	0	0
Cn1nc(-c2ccccc2)cc1NC(=O)Nc1ccc(C(C)(C)C)cc1	12	0	0	0	0	0	0
CCOc1ccc(NC(=O)c2ccc(NS(=O)(=O)c3cccc4cccnc34)cc2)cc1	0	0	-	0	0	-	-
C[C@H]1O[C@@H](n2c3ccc(Cl)cc3c3ccc4c5cc(Cl)ccc5[nH]c4c32)[C@H](O)[C@H](O)[C@H]1O	-	0	-	-	-	-	-
CCCc1cc(-c2[nH]ncc2-c2ccc(C(=O)OCC)o2)c(O)cc1O	23	0	0	0	0	10	0
O=C(CNc1ccc2c(c1)OCO2)N/N=C\c1cn(Cc2ccccc2)c2ccccc12	0	0	0	0	0	-	-
Cc1ccc2sc(N(CCCN(C)C)C(=O)c3ccc(Br)s3)nc2c1C	22	0	0	0	0	19	0
COCc1cn(-c2ccc3c(c2)[C@@]2(CC(=O)N(C)C2c2ccccc2)C(=O)N3CC(C)C)nn1 (stereo partly drawn)	-	0	-	-	-	-	-
O=C(Oc1cncc(Cl)c1)c1ccco1	0	0	0	0	0	-	-
COC(=O)C1=CN(c2ccc(F)cc2)C(N)=C(C#N)C1c1cccc(F)c1 (stereo not drawn)	-	0	-	0	-	-	-
Cn1cc(CNCc2cn[nH]c2-c2ccc(F)cc2)c(-c2ccc3c(c2)OCCO3)n1	0	0	0	0	0	-	-
CC(C)(C)OC(=O)NCc1cc(F)ccc1/C=C/S(=O)(=O)NCc1ccc(F)cc1	-	0	-	-	-	-	-
COC(=O)c1c(NC(=O)C2CCCCC2C(=O)O)sc2c1CCCCC2 (stereo not drawn)	0	0	0	0	0	-	-
O=C1NC(=S)N/C1=C\c1ccc(N2CCOCC2)cc1	0	0	0	0	0	-	-
COc1ccc(OCCn2cc(/C=C(\C#N)C(=O)NCc3ccco3)c3ccccc32)cc1	50.1	0	0	0	0	51.8	29.9
Nc1c(C(=O)Nc2cccc(F)c2)nnn1-c1ccc2c(c1)OCCO2	11	0	0	0	0	0	0
CCCOc1nccc2c1n(C)c(=O)n2C	-	0	-	-	-	-	-
C=CCN(C)C(C#Cc1ccccc1)c1ccccc1C(F)(F)F (stereo not drawn)	-	0	-	-	-	-	-
Cc1ccccc1OCc1nc2ccccc2c(=O)n1/N=C/c1c[nH]c2ccccc12	28.5	0	0	0	0	0	0
Cn1cc(/C=C2\SC(=O)N(c3ccccc3)C2=O)c2ccccc21	14.8	0	0	0	0	0	0
CCN(CC(O)Cn1c2ccccc2c2ccccc21)S(=O)(=O)c1ccc(C)cc1 (stereo not drawn)	0	0	0	0	0	-	-
COc1ccc(/C(C)=N/Nc2ncc(Cl)cc2Cl)c(O)c1	13	0	0	0	0	0	0
C[C@@H]1CN([C@H](C)CO)C(=O)c2cc(NC(=O)Nc3ccccc3)ccc2O[C@@H](C)CCCCO[C@H]1CN(C)S(=O)(=O)c1ccc(F)cc1	-	0	-	-	-	-	-
CCc1ccc(NC(=O)C(=O)NCCOc2ccccc2Cl)cc1	21	0	0	0	0	0	0
CCC(=O)Nc1cccc(-c2nc3ccccc3o2)c1	0	0	0	0	0	-	-
Cc1ccc(NC(=O)C(=O)NCCOc2ccccc2Cl)cc1	12	0	0	0	0	9.8	0
CNC(C)[C@@H]1CC[C@@H](N)[C@@H](O[C@@H]2[C@H](O)[C@@H](O[C@@H]3OC[C@](C)(O)[C@H](NC)[C@H]3O)[C@H](N)C[C@@H]2N)O1 (stereo partly drawn)	-	0	-	-	-	-	-
Clc1ccccc1/C=N/NC1=Nc2cccc3cccc1c23	18.3	0	0	0	0	25.2	0
